Key:
[1] = organism: Rattus norvegicus; test: Selectivity quotient (R&T125/HR75)
[2] = organism: Rattus norvegicus; test: Score value indicates selectivity against the undesired effect on diastolic blood pressure; assay type: functional, Artery
[3] = Partition coefficient (logP); assay type: physicochemical; details: octanol/water
In short: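 Lipophilicity was measured by reversed-phase HPLC. Mobile phase was methanol/0.005 M phosphate buffer pH 4 (60/40) with 0.1% SDS and 0.1 M NaClO4, at 23.0 ± 0.5 °C, with UV detection at 205 nm.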

[4] = organism: Cavia porcellus; test: In vitro activity in guinea pig atria as the functional refractory period (FRP), which is the shortest interval between a double stimulus causing a double contraction.
In short: (§1)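 Isolated guinea pig atria in oxygenated buffer at 35 °C. Right atria beat spontaneously; left atria were paced at 2 Hz with 1 ms rectangular pulses and isometric contractions were recorded. Cumulative concentration–response curves were run with up to five concentrations. EC75/EC125 is the concentration giving a 25% decrease/increase from the predrug value, reported as the geometric mean of individual ECs.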

[5] = organism: Rattus norvegicus; test: Score point for the selectivity versus additional effect R&T interval.; assay type: functional
[6] = system: Rattus norvegicus; test: In vivo activity in anesthetized rat was measured as heart rate which provides information on in vivo bradycardic activity; assay type: functional
In short: (§2)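 Male Wistar rats (280–360 g) under urethane (1.25 g/kg ip), intubated and breathing spontaneously. Femoral arterial pressure was recorded with needle-electrode ECG, analysed every 30 s. Compound was given by continuous femoral-vein infusion at 0.1 mL/min, with concentration raised tenfold every 10 min (3 doses). ED75/ED125 is the dose giving a 25% decrease/increase from the predrug value, reported as the geometric mean of individual EDs.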

[7] = organism: Rattus norvegicus; test: Selectivity quotient (DAP125/HR75)
[8] = system: Rattus norvegicus; test: In vivo activity in anesthetized rat was measured as the diastolic arterial pressure which provides information on the peripheral resistance of the cardiovascular system and selectivity regarding bradycardia; assay type: functional, Artery
In short: as §2

[9] = organism: Rattus norvegicus; test: Score value indicates desire effect on heart rate; assay type: functional
[10] = organism: Rattus norvegicus; test: Total score (SS)
[11] = system: Rattus norvegicus; test: In vivo activity in anesthetized rat was measured as the R alpha T-interval of the rat ECG which reflects the time from ventricular excitation to recovery; assay type: functional, Cardiac ventricle
In short: as §2

[12] = organism: Cavia porcellus; test: In vitro activity in guinea pig atria was measured as the peak force of contraction (F) of a stimulated left atrium; assay type: functional; details: Cardiac atrium
In short: as §1

[13] = organism: Cavia porcellus; test: Score point for the selectivity versus additional effect FRP.; assay type: functional
[14] = organism: Cavia porcellus; test: In vitro activity in guinea pig atria was measured as rate of spontaneously beating right atrium (SR) which reflects the activity of the sinus node; assay type: functional; details: Cardiac atrium
In short: as §1

[15] = organism: Cavia porcellus; test: Selectivity quotient (FRP125/SR75); assay type: functional
In short: (§3)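 Atrial selectivity quotients were calculated from the guinea pig atrial EC values as F75/SR75 and FRP125/SR75.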

[16] = organism: Cavia porcellus; test: Sum of the scores of decrease of the sinus rate and selectivity versus the decrease in force of contraction; assay type: functional
[17] = organism: Cavia porcellus; test: Score value indicates selectivity versus the decrease in force of contraction; assay type: functional
[18] = organism: Cavia porcellus; test: Score value indicates decrease of the sinus rate; assay type: functional
[19] = organism: Cavia porcellus; test: Selectivity quotient (F75/SR75); assay type: functional
In short: as §3

| SMILES | logP ([3]; read-out: logP) | logP [3] | Selectivity quotient [1] | Score [2] | EC125 [4] [µM] | Score [5] | ED75 [6] [µM/kg] | Selectivity quotient [7] | ED125 [8] [µM/kg] | Score [9] | total score (SS) [10] | ED125 [11] [µM/kg] | EC75 [12] [µM] | Score [13] | EC75 [14] [µM] | Selectivity quotient [15] | Score [16] | Score [17] | Score [18] | Selectivity quotient [19] |
| --- | --- | --- | --- | --- | --- | --- | --- | --- | --- | --- | --- | --- | --- | --- | --- | --- | --- | --- | --- | --- |
| CCCCCCCCCCN1CC2CN(CCCCCCCCCC)CC(C1)C2(C)C | – | 9.64 | – | – | 85 | – | – | – | – | – | – | – | 105 | – | – | – | – | – | – | – |
| C=CCN1CC2CN(CC=C)CC(C1)C2(C)C | 2.7 | – | – | – | 4.3 | – | – | – | – | – | – | – | > 215 | 4 | 8.55 | 0.5 | 3 | 0 | 3 | >25 |
| CCCCN1CC2CN(CC3CCCCC3)CC(C1)C2(C)C | 4.98 | – | 0.17 | -1 | 0.48 | 5 | 5.7 | >7 | >41 | 5 | 4 | 0.96 | 16.3 | 3 | 0.88 | 0.55 | 5 | -1 | 6 | 18.5 |
| C=CCCN1CC2CN(CCC=C)CC(C1)C2(C)C | 3.13 | – | 0.13 | -1 | 1.87 | 5 | 7.1 | >6 | >46 | 5 | 4 | 0.94 | > 215 | 3 | 1.21 | 1.54 | 5 | 0 | 5 | >177 |
| C=CCCN1CC2CN(CCCC)CC(C1)C2(C)C | 3.42 | – | 0.12 | -4 | 2.08 | 5 | 5.9 | 0.37 | 2.2 | 5 | 1 | 0.7 | 106 | 3 | 1.21 | 1.72 | 5 | 0 | 5 | 87.6 |

Continued, in another order:

| logP ([3]; read-out: logP) | logP [3] | SMILES | Selectivity quotient [1] | Score [2] | EC125 [4] [µM] | Score [5] | ED75 [6] [µM/kg] | Selectivity quotient [7] | ED125 [8] [µM/kg] | Score [9] | total score (SS) [10] | ED125 [11] [µM/kg] | EC75 [12] [µM] | Score [13] | EC75 [14] [µM] | Selectivity quotient [15] | Score [16] | Score [17] | Score [18] | Selectivity quotient [19] |
| --- | --- | --- | --- | --- | --- | --- | --- | --- | --- | --- | --- | --- | --- | --- | --- | --- | --- | --- | --- | --- |
| 4.88 | – | CCCCCCN1CC2CN(C)CC(C1)C2(CC)CC | 0.12 | -1 | 0.84 | 5 | 25 | >4 | >106 | 3 | 2 | 3 | 17.5 | – | – | – | – | – | – | – |
| 7.03 | – | CCCCN1CC2CN(CCCC)CC(C1)C2(CCCC)CCCC | 0.37 | -3 | 1.01 | 4 | 8.7 | 0.58 | 5.1 | 4 | 1 | 3.2 | 2.14 | 3 | 1.91 | 0.53 | 0 | -5 | 5 | 1.12 |
| 4.24 | – | CCCCN1CC2CN(CCCC)CC(C1)C21CCC1 | 0.12 | -5 | 0.63 | 5 | 4.7 | 0.13 | 0.6 | 6 | 1 | 0.55 | 56.1 | 3 | 0.52 | 1.21 | 6 | 0 | 6 | 108 |

Source: ChEMBL document CHEMBL1131456, “Synthesis, pharmacological characterization, and quantitative structure-activity relationship analyses of 3,7,9,9-tetraalkylbispidines: derivatives with specific bradycardic activity” (J Med Chem, 1998)
